Several values for one entry are separate records, joined by “and”; a condition that tells them apart may be missing. Equal values may be shown once. Entries after “also recorded” stand apart in the source; their conditions may differ. Read-outs that look alike come from different tables or passages of the source.
How the values were obtained:
PpADT-Cmut^1 [1] = experiment: Inhibition of PDT activity by Phe, chimeric enzyme; format: biochemical, Pinus pinaster
Summary of the method: (§1)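 PDT reaction: about 5 µg of His-tagged, Ni-purified Pinus pinaster ADT (wild-type or fusion-PCR chimera) in 50 mM Tris pH 8.0 was preincubated 5 min with Phe. The reaction started with 1 mM Ppa at 30°C; Ppa content was first verified by HCl conversion. It was stopped with 2 M NaOH and left ≥10 min at room temperature. Phenylpyruvate was read at 321 nm against a calibration curve. At least duplicate; IC50, Ki and inhibition type came from kinetic fitting.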

PpADT-Gmut^11 = experiment: Inhibition of PDT activity by Phe, mutant enzyme; format: biochemical, Pinus pinaster; settings: read-out: IC50 (μM) for Phe; PDT reaction, 1 mM of substrate (Ppa); Ala314→Val
Summary of the method: (§2)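 PpADT-G point mutants were made by site-directed mutagenesis, expressed His-tagged in E. coli BL21 DE3 RIL and Ni-purified. About 5 µg of protein in 50 mM Tris pH 8.0 was preincubated 5 min with varying Phe. The PDT reaction started with 1 mM Ppa at 30°C and was stopped with 2 M NaOH. Phenylpyruvate was read by absorbance at 321 nm against a phenylpyruvate calibration. Triplicate; IC50 was fitted.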

Potri11G4700 = experiment: Effect of 100 μM Phe over ADT activity, recombinant type-I ADT; format: biochemical, Populus trichocarpa; settings: 100 µM of Phe, 100 µM of substrate (Agn), compared to control (absence of Phe)
Summary of the method: (§3)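 Type-I or type-II plant ADT ORFs were cloned from cDNA into pET30b without the putative plastid transit peptide and with a C-terminal His tag. Proteins were expressed in E. coli BL21 DE3 RIL (0.5 mM IPTG, 18–20 h at 12°C) and Ni-purified. About 1 µg was preincubated 5 min with 100 µM Phe in 50 mM Tris pH 8.0. Reaction started with 100 µM Agn at 30°C and was stopped with methanol. Phe formed was quantified by UPLC/MS. Activity is relative to the no-Phe control (100%); triplicate.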

AtADT4 = AtADT4 (Arabidopsis thaliana, UniProt O22241); experiment: Effect of 100 μM Phe over ADT activity, recombinant type-II ADT; format: biochemical, A. thaliana; settings: 100 µM of Phe, 100 µM of substrate (Agn)
Summary of the method: as §3

PpADT-G [2] = experiment: Inhibition of PDT activity by Phe, recombinant enzyme; format: biochemical, Pinus pinaster
Summary of the method: as §1

PpADT-C [3] = experiment: Inhibition of ADT activity by Phe, recombinant enzyme; format: biochemical, Pinus pinaster; settings: read-out: ADT IC50 (μM of Phe), 0.1 mM of Agn
Summary of the method: (§4)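 The Pinus pinaster ADT was used either as wild-type or as chimeras made by fusion PCR. It was His-tagged without the transit peptide, expressed in E. coli BL21 DE3 RIL and Ni-purified. About 1 µg of protein in 50 mM Tris pH 8.0 was preincubated 5 min with a range of Phe concentrations. Reaction started with 0.1 mM Agn at 30°C and was stopped with methanol. Phe product was quantified by UPLC/MS, with linearity checked over ≥5 min. At least duplicate; IC50 from kinetic fitting.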

Potri4G188100 = experiment: Effect of 100 μM Phe over ADT activity, recombinant type-II ADT; format: biochemical, P. trichocarpa; settings: 100 µM of Phe, 100 µM of substrate (Agn)
Summary of the method: as §3

Zeama2G125923 = experiment: as above; format: biochemical, Zea mays; settings: 100 µM of Phe, 100 µM of substrate (Agn)
Summary of the method: as §3

plastidial CM [4] = settings: read-out: Ki, inhibition of plastidial CM by Phe; ref Kuroki and Conn, 1988; cited from earlier work
PpADT-Gmut^102 = experiment: Inhibition of PDT activity by Phe, mutant enzyme; format: biochemical, Pinus pinaster; settings: read-out: IC50 (μM) for Phe; PDT reaction, 1 mM of substrate (Ppa); Leu320→Phe
Summary of the method: as §2

PpADT-Gmut^1 [5] = experiment: Inhibition of PDT activity by Phe, chimeric enzyme; format: biochemical, Pinus pinaster
Summary of the method: as §1

plastidial CM [6] = settings: read-out: IC50, inhibition of plastidial CM by Phe; ref Westfall et al., 2014; cited from earlier work
Orysa4G33390 = experiment: Effect of 100 μM Phe over ADT activity, recombinant type-II ADT; format: biochemical, O. sativa; settings: 100 µM of Phe, 100 µM of substrate (Agn)
Summary of the method: as §3

PpADT-Gmut^9 = experiment: Inhibition of PDT activity by Phe, mutant enzyme; format: biochemical, Pinus pinaster; settings: read-out: IC50 (μM) for Phe; PDT reaction, 1 mM of substrate (Ppa); Ala314→Val, Ala316→Ser, Val317→Ala
Summary of the method: (§5)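 Ni-purified His-tagged mutants, expressed in E. coli BL21 DE3 RIL, were assayed for PDT activity. About 5 µg protein in 50 mM Tris pH 8.0 was preincubated 5 min at 30°C with varying Phe. Reactions were started with 1 mM prephenate, stopped with 2 M NaOH and read at 321 nm against a phenylpyruvate calibration. Runs were in triplicate, linear ≥5 min, with IC50 obtained by kinetic fitting.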

PpADT-G [7] = experiment: Inhibition of ADT activity by Phe, recombinant enzyme; format: biochemical, Pinus pinaster
Summary of the method: as §4

PpADT-Gmut^13 = experiment: Inhibition of PDT activity by Phe, mutant enzyme; format: biochemical, Pinus pinaster; settings: read-out: IC50 (μM) for Phe; PDT reaction, 1 mM of substrate (Ppa); Val317→Ala
Summary of the method: as §2

PpADT-Gmut^8 [8] = experiment: Inhibition of PDT activity by Phe, mutant enzyme; format: biochemical, Pinus pinaster; settings: read-out: IC50 (μM) for Phe; PDT reaction, 1 mM of substrate (Ppa); Pro308→Thr, Gly309→Ser
Summary of the method: as §5

PpADT-Gmut^62 = experiment: Inhibition of PDT activity by Phe, mutant enzyme; format: biochemical, Pinus pinaster; settings: read-out: IC50 (μM) for Phe; PDT reaction, 1 mM of substrate (Ppa); Thr303→Ala, Leu304→His
Summary of the method: as §5

plastidial CM [9] = settings: read-out: Ki, inhibition of plastidial CM by Phe; ref Benesova and Bode, 1992; cited from earlier work
PpADT-Cmut^1 [10] = experiment: Inhibition of ADT activity by Phe, chimeric enzyme; format: biochemical, Pinus pinaster; settings: read-out: ADT IC50 (μM of Phe), 0.1 mM of Agn
Summary of the method: as §4

Niben8991 = experiment: Effect of 100 μM Phe over ADT activity, recombinant type-I ADT; format: biochemical, Nicotiana benthamiana; settings: 100 µM of Phe, 100 µM of substrate (Agn), compared to control (absence of Phe)
Summary of the method: as §3

ADT activity = settings: read-out: IC50 for ADT activity; crude plant extracts; ref Jung et al., 1986; cited from earlier work
PpADT-C [11] = experiment: Inhibition of PDT activity by Phe, recombinant enzyme; format: biochemical, Pinus pinaster
Summary of the method: as §1

PpADT-Gmut^1 [12] = experiment: Inhibition of ADT activity by Phe, chimeric enzyme; format: biochemical, Pinus pinaster; settings: read-out: ADT IC50 (μM of Phe), 0.1 mM of Agn
Summary of the method: as §4

PpADT-Gmut^12 = experiment: Inhibition of PDT activity by Phe, mutant enzyme; format: biochemical, Pinus pinaster; settings: read-out: IC50 (μM) for Phe; PDT reaction, 1 mM of substrate (Ppa); Ala316→Ser
Summary of the method: as §2

Cucsa52640 = experiment: Effect of 100 μM Phe over ADT activity, recombinant type-I ADT; format: biochemical, Cucumis sativus; settings: 100 µM of Phe, 100 µM of substrate (Agn), compared to control (absence of Phe)
Summary of the method: as §3

PpADT-Gmut^10 = experiment: Inhibition of PDT activity by Phe, mutant enzyme; format: biochemical, Pinus pinaster; settings: read-out: IC50 (μM) for Phe; PDT reaction, 1 mM of substrate (Ppa); Leu320→Phe, Asn324→Ser
Summary of the method: as §5

plastidial CM [13] = settings: read-out: IC50, inhibition of plastidial CM by Phe; ref Kroll et al., 2017; cited from earlier work
AtADT1 = AtADT1 (Arabidopsis thaliana, UniProt Q9SA96); experiment: Effect of 100 μM Phe over ADT activity, recombinant type-I ADT; format: biochemical, A. thaliana; settings: 100 µM of Phe, 100 µM of substrate (Agn), compared to control (absence of Phe)
Summary of the method: as §3

PpADT-Gmut^16 = experiment: Inhibition of PDT activity by Phe, mutant enzyme; format: biochemical, Pinus pinaster; settings: read-out: IC50 (μM) for Phe; PDT reaction, 1 mM of substrate (Ppa); Ala316→Ser, Val317→Ala
Summary of the method: as §5

PpADT-Gmut^103 = experiment: Inhibition of PDT activity by Phe, mutant enzyme; format: biochemical, Pinus pinaster; settings: read-out: IC50 (μM) for Phe; PDT reaction, 1 mM of substrate (Ppa); Asn324→Ser
Summary of the method: as §2

PpADT-Gmut^8 [14] = experiment: Effect of 100 μM Phe over ADT activity, mutant enzyme; format: biochemical, Pinus pinaster; settings: Phe at 100 µM
Summary of the method: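 His-tagged recombinant mutant enzyme without its transit peptide, expressed in E. coli BL21 DE3 RIL and Ni-purified. About 1 µg protein in 50 mM Tris pH 8.0 was preincubated 5 min at 30°C with 100 µM Phe. Arogenate was added to start the reaction, and methanol stopped it. Phe formed was quantified by UPLC/MS against a pure-Phe calibration. Activity is relative to the no-Phe control; error bars sd.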

PpADT-Gmut^6 = experiment: Inhibition of PDT activity by Phe, mutant enzyme; format: biochemical, Pinus pinaster; settings: read-out: IC50 (μM) for Phe; PDT reaction, 1 mM of substrate (Ppa); Thr303→Ala, Leu304→Gln
Summary of the method: as §5

[15] = read-out: PDT IC50 (μM of Phe), 1 mM of Ppa

AtADT4, sequence (O22241 35-424): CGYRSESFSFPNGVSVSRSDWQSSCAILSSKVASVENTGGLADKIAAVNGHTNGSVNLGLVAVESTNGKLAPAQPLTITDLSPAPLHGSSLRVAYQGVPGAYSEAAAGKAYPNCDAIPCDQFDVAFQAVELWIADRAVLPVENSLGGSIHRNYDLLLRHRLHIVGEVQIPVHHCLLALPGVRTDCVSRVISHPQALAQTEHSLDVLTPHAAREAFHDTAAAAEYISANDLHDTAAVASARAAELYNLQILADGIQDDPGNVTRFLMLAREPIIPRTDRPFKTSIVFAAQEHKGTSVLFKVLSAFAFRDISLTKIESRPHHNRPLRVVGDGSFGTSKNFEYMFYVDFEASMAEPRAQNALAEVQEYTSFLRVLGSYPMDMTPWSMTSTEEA
AtADT1, sequence (Q9SA96 49-392): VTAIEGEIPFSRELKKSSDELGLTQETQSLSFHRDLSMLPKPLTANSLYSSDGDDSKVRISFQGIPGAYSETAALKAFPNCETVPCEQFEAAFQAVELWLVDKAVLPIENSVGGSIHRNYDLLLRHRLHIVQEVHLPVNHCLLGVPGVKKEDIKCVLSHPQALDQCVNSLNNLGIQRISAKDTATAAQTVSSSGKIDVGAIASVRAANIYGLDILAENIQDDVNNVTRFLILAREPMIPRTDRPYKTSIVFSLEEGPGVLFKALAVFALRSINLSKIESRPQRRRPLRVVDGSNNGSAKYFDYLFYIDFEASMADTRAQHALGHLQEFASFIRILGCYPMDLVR

N[C@@H](Cc1ccccc1)C(=O)O [Phe, phenylalanine]
Proposed type of inhibition (PpADT-Cmut^1 [1]): Uncompetitive
IC50 (PpADT-Cmut^1 [1]; [15]): ~36.1 µM and 36.1 µM
Ki (PpADT-Cmut^1 [1]; read-out: PDT K i (μM of Phe)): 170 ± 16.3 µM
IC50 (PpADT-Gmut^11): 14.6 ± 2.3 µM
decrease in ADT activity (Potri11G4700): > 90%
effect on ADT activity (AtADT4): not substantially affected
Proposed type of inhibition (PpADT-G [2]): Uncompetitive
IC50 (PpADT-G [2]; [15]): 47.7 ± 3 µM
Ki (PpADT-G [2]; read-out: PDT K i (μM of Phe)): 28.1 ± 1 µM
IC50 (PpADT-C [3]): > 100 µM
effect on ADT activity (Potri4G188100): not substantially affected
effect on ADT activity (Zeama2G125923): not substantially affected
Ki (plastidial CM [4]): 550 µM
IC50 (PpADT-Gmut^102): 135.4 ± 0.7 µM
Proposed type of inhibition (PpADT-Gmut^1 [5]): allosteric; also recorded: Cooperative
IC50 (PpADT-Gmut^1 [5]; [15]): 390 ± 15.4 µM
IC50 (plastidial CM [6]): 50 µM
effect on ADT activity (Orysa4G33390): not substantially affected
IC50 (PpADT-Gmut^9): 17.5 ± 3.7 µM
ADT activity at 100 µM of Phe (PpADT-G [7]; 100 µM of Phe): mostly inactive
IC50 (PpADT-G [7]; read-out: ADT IC50 (μM of Phe), ADT activity, 0.1 mM of Agn): 27.6 ± 1.5 µM
IC50 (PpADT-Gmut^13): 23.6 ± 1.4 µM
IC50 (PpADT-Gmut^8 [8]): 445 µM
IC50 (PpADT-Gmut^62): 333.5 ± 3.1 µM
Ki (plastidial CM [9]): 1100 µM
IC50 (PpADT-Cmut^1 [10]): ~52.8 µM and 52.8 µM
decrease in ADT activity (Niben8991): > 90%
IC50 (ADT activity): ~35 µM
Proposed type of inhibition (PpADT-C [11]): Cooperative
IC50 (PpADT-C [11]; [15]): 320 µM
IC50 (PpADT-Gmut^1 [12]): > 100 µM
IC50 (PpADT-Gmut^12): 26 ± 4.8 µM
decrease in ADT activity (Cucsa52640): > 90%
IC50 (PpADT-Gmut^10): 184 ± 24.7 µM
IC50 (plastidial CM [13]): 82 µM
decrease in ADT activity (AtADT1): > 90%
IC50 (PpADT-Gmut^16): 17.2 ± 0.2 µM
IC50 (PpADT-Gmut^103): 234 ± 4.9 µM
Phe-mediated inhibition of ADT activity compared to the wild-type (PpADT-Gmut^8 [14]): more resistant to inhibition than the wild-type
IC50 (PpADT-Gmut^6): 333 ± 8 µM

From publication PMC8774845 (Plant Physiology, 2021)
